Laboratory results reported in ChEMBL document CHEMBL5030529, “Rationally Modified Antimicrobial Peptides from the N-Terminal Domain of Human RNase 3 Show Exceptional Serum Stability” (J Med Chem, 2021).
pIC50: −log10 of the molar value. Converted amounts (≈) assume the structure as drawn. The source made the active and inactive calls. No cut-off for these calls is given here.

Assays:
Cell membrane [1] = assay: Induction of membrane depolarization in Escherichia coli at 0.4 uM incubated 20 to 30 mins under dark by Eclipse fluorescence spectrometry; format: subcellular; details: time 20-30 min
How it was run: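 Exponential-phase E. coli (OD 0.2–0.4) was washed in 5 mM HEPES, 20 mM glucose, 100 mM KCl, pH 7.2, and resuspended to OD 0.05. DiSC3(5) was added at 0.4 μM final and equilibrated in the dark for 20–30 min to a stable baseline. Peptide was then added and dye release was followed by fluorescence at ex 625 nm / em 666 nm.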

Cell membrane [2] = assay: Induction of membrane damage in Escherichia coli assessed as loss of membrane integrity by measuring blebs at 10 uM incubated for 2 hrs by Electron scanning microscopy; format: subcellular
How it was run: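 E. coli was grown in LB at 37 °C to OD600 0.4 and exposed to 10 μM peptide for 2 h at room temperature. Cells were collected on 0.1 μm filters, fixed in 2.5% glutaraldehyde in cacodylate buffer pH 7.4 and post-fixed in 1% OsO4. Samples were dehydrated in ethanol, coated with gold–palladium and imaged at 15 kV.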

Pseudomonas sp. = assay: Antimicrobial activity against Pseudomonas sp assessed as bacterial growth inhibition incubated in presence of serum for 24 hrs; format: functional
How it was run: (§1)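 Broth microdilution in polypropylene plates in Mueller-Hinton medium, inoculum 5 × 10^5 CFU/mL, 37 °C for 24 h. […] MIC is the lowest peptide concentration with no growth. Values are the mean of three independent studies.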

[3] = Retention time of the compound by HPLC analysis; format: physicochemical
How it was run: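 Analytical RP-HPLC on a C18 column (4.6 × 50 mm, 3 μm) with a linear gradient of 0–60% acetonitrile (0.036% TFA) into water (0.045% TFA) over 15 min. Flow was 1 mL/min with UV detection at 220 nm.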

[4] = Stability in human serum assessed as half life by LC-MS analysis; format: ADME, cell-free
How it was run: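 1 mM peptide stocks in water were mixed 1:1 (v/v) with human serum. Aliquots were taken at set times and digestion was stopped by acetonitrile precipitation. Serum proteins were removed by centrifugation, and intact peptide and fragments in the supernatant were analysed by LC–MS. Half-life values are the mean of three independent studies.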

[5] = Hemolytic activity in horse RBC assessed as hemolysis at 250 uM relative to control; format: ADME, tissue-based, Equus caballus; details: erythrocyte
How it was run: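 Horse erythrocytes were diluted 10-fold in PBS and washed by three spins at 800g. They were incubated with peptides for 4 h at 37 °C, and supernatant absorbance was read at 540 nm. Percent hemolysis is relative to total lysis with 1% Triton X-100. Values are the mean of three independent studies.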

MRC5 = assay: Cytotoxicity against human MRC5 cells assessed as cell growth inhibition measured after 4 hrs by MTT assay; format: cell-based; details: MRC5, 4 h
How it was run: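 MRC-5 fibroblasts were grown in MEMα with 10% FBS, seeded at 3 × 10^4 cells/well and left overnight to adhere. Cells were exposed to two-fold peptide serial dilutions for 4 h, then given medium with MTT at 0.4 mg/mL for 150 min. Formazan was dissolved in DMSO and read at 600 nm. Values are the mean of three independent studies.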

Acinetobacter baumannii [6] = assay: Antimicrobial activity against Acinetobacter baumannii assessed as bacterial growth inhibition incubated for 24 hrs
Salmonella enterica = assay: Antimicrobial activity against Salmonella enterica assessed as bacterial growth inhibition incubated in presence of serum for 24 hrs; format: functional; how it was run: as §1
Escherichia coli [7] = assay: Antimicrobial activity against Escherichia coli assessed as bacterial growth inhibition incubated for 24 hrs
Shigella flexneri = assay: Antimicrobial activity against Shigella flexneri assessed as bacterial growth inhibition incubated in presence of serum for 24 hrs; format: functional; how it was run: as §1
Acinetobacter baumannii [8] = assay: Antimicrobial activity against clinical isolate Acinetobacter baumannii 3878 assessed as bacterial growth inhibition incubated in presence of serum for 24 hrs; format: functional; how it was run: as §1
Acinetobacter baumannii [9] = assay: Antimicrobial activity against clinical isolate Acinetobacter baumannii 3862 assessed as bacterial growth inhibition incubated in presence of serum for 24 hrs; format: functional; how it was run: as §1
Salmonella typhimurium [10] = assay: Antimicrobial activity against clinical isolate Salmonella typhimurium 324 assessed as bacterial growth inhibition incubated in presence of serum for 24 hrs; format: functional, Salmonella enterica subsp. enterica serovar Typhimurium; details: Salmonella enterica; how it was run: as §1
Acinetobacter baumannii [11] = assay: Antimicrobial activity against clinical isolate Acinetobacter baumannii 3880 assessed as bacterial growth inhibition incubated in presence of serum for 24 hrs; format: functional; how it was run: as §1
Pseudomonas aeruginosa [12] = assay: Antimicrobial activity against clinical isolate Pseudomonas aeruginosa 827651 assessed as bacterial growth inhibition incubated in presence of serum for 24 hrs; format: functional; how it was run: as §1
Escherichia coli [13] = assay: Antimicrobial activity against clinical isolate Escherichia coli 116878 assessed as bacterial growth inhibition incubated in presence of serum for 24 hrs; format: functional; how it was run: as §1
Acinetobacter baumannii [14] = assay: Antimicrobial activity against clinical isolate Acinetobacter baumannii 3879 assessed as bacterial growth inhibition incubated in presence of serum for 24 hrs; format: functional; how it was run: as §1
Escherichia coli [15] = assay: Antimicrobial activity against clinical isolate Escherichia coli cf073 assessed as bacterial growth inhibition incubated in presence of serum for 24 hrs; format: functional; how it was run: as §1
Salmonella typhimurium [16] = assay: Antimicrobial activity against clinical isolate Salmonella typhimurium 365 assessed as bacterial growth inhibition incubated in presence of serum for 24 hrs; format: functional, Salmonella enterica subsp. enterica serovar Typhimurium; details: Salmonella enterica; how it was run: as §1
Pseudomonas aeruginosa [17] = assay: Antimicrobial activity against clinical isolate Pseudomonas aeruginosa 827632 assessed as bacterial growth inhibition incubated in presence of serum for 24 hrs; format: functional; how it was run: as §1

Compound	Activity (Cell membrane [1])	Activity (Cell membrane [2])	MIC (Pseudomonas sp.) [µM]	Retention_time [3] [min]	half-life [4] [min]	Activity [5] [%]	pIC50 (MRC5)	MIC (Acinetobacter baumannii [6]) [µM]	MIC (Salmonella enterica) [µM]	MIC (Escherichia coli [7]) [µM]	MIC (Shigella flexneri) [µM]	other results
CC[C@H](C)[C@H](NC(=O)[C@H](CCCCN)NC(=O)[C@H](CCC(=O)O)NC(=O)[C@H](CCCCN)NC(=O)[C@H](CO)NC(=O)[C@H](CCCCN)NC(=O)[C@H](CCCNC(=N)N)NC(=O)[C@H](Cc1ccccc1)NC(=O)[C@H](Cc1ccccc1)NC(=O)[C@H](CC(=O)O)NC(=O)CNC(=O)[C@H](CC(C)C)NC(=O)[C@@H](N)CC(C)C)C(=O)NCC(=O)N[C@@H](CCCCN)C(=O)N[C@@H](CCC(=O)O)C(=O)N[C@@H](Cc1ccccc1)C(=O)N[C@@H](CCCCN)C(=O)N[C@@H](CCCNC(=N)N)C(=O)N[C@H](C(=O)N[C@H](C(=O)N[C@@H](CCC(N)=O)C(=O)N[C@@H](CCCNC(=N)N)C(=O)N[C@H](C(=O)N[C@@H](CCCCN)C(=O)N[C@@H](CC(=O)O)C(=O)N[C@@H](Cc1ccccc1)C(=O)N[C@@H](CC(C)C)C(=O)N[C@@H](CCCNC(=N)N)C(=O)N[C@@H](CC(N)=O)C(=O)N[C@@H](CC(C)C)C(=O)N[C@H](C(=O)N1CCC[C@H]1C(=O)N[C@@H](CCCNC(=N)N)C(=O)N[C@H](C(=O)N[C@@H](CCC(=O)O)C(=O)N[C@@H](CO)C(=O)O)[C@@H](C)O)C(C)C)[C@@H](C)CC)C(C)C)[C@@H](C)CC	Active	Active										
CC[C@H](C)[C@H](NC(=O)[C@H](C)NC(=O)[C@H](CCCN)NC(=O)[C@H](CCSC)NC(=O)[C@H](C)NC(=O)[C@@H](NC(=O)[C@@H](NC(=O)[C@H](CCCN)NC(=O)[C@@H]1CCCN1C(=O)[C@H](CO)NC(=O)[C@@H](NC(=O)[C@H](Cc1c[nH]cn1)NC(=O)[C@H](CCC(N)=O)NC(=O)[C@@H](NC(=O)[C@H](C)NC(=O)[C@H](Cc1ccccc1)NC(=O)[C@H](Cc1c[nH]c2ccccc12)NC(=O)[C@H](CCC(N)=O)NC(=O)[C@H](C)NC(=O)[C@H](CCCN)NC(=O)[C@@H](NC(=O)[C@H](Cc1ccccc1)NC(=O)[C@@H]1CCCN1C(=O)[C@@H](N)CCCN)[C@@H](C)O)[C@@H](C)CC)[C@@H](C)CC)[C@@H](C)O)[C@@H](C)CC)C(=O)N[C@@H](CC(N)=O)C(=O)N[C@@H](CC(N)=O)C(=O)N[C@@H](Cc1ccc(O)cc1)C(=O)N[C@@H](CCCN)C(=O)N[C@@H](Cc1c[nH]c2ccccc12)C(=O)N[C@@H](CCCN)C(=O)O	Active	Active	6.25	8.4	29.1	10	3.95	6.25 (≈ 21.9 µg/mL)	25	6.25 (≈ 21.9 µg/mL)	12.5	
H-RPFTRAQWFAIQHISPRTIAMRAINNYRWR-OH	Active	Active	1.56	8.9	12.3	44	4.64	1.56	12.5	1.56	3.13	MIC (Acinetobacter baumannii [8]): 1.56 µM; MIC (Acinetobacter baumannii [9]): 0.78 µM; MIC (Salmonella typhimurium [10]): 6.25 µM; MIC (Acinetobacter baumannii [11]): 1.56 µM; MIC (Pseudomonas aeruginosa [12]): 25 µM; MIC (Escherichia coli [13]): 6.25 µM; MIC (Acinetobacter baumannii [14]): 1.56 µM; MIC (Escherichia coli [15]): 3.13 µM; MIC (Salmonella typhimurium [16]): 6.25 µM; MIC (Pseudomonas aeruginosa [17]): 12.5 µM
